# From PubChem
# APJ agonist: agonists of human APJ apelin receptor. P35414. CHO-K1 APJ PathHunter beta-arrestin, luminescence; 0% DMSO wells, 100% apelin. activation, % at 20 µM. 330,000 tested, 0.11% active;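 active = activation more than six SD over the plate average, tested at 20 µM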;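 note: 0% = DMSO alone and 100% = apelin-13 at 10 nM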
#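 Assay system: CHO-K1 APJ beta-arrestin complementation cell line / Compound: single test compound dose, 20 µM final, 1% DMSO / Times: overnight seeding, 90 min compound at 25 °C, 1 h detection / Technique: beta-gal luminescence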
# HTR2A ag: activates the mouse 5-HT2A serotonin receptor; AID 624169; CHO-K1 mHTR2A beta-arrestin complementation, luminescence; percent of 30 µM serotonin response; 360,000 tested, 0.66% active; P35363; activation, % at 7.6 µM;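 active = activation above a run cutoff, the mean activation of all tested compounds plus 3 SD, cut at about 14% in these data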;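 note: 0% = plate median of compound wells and 100% = 30 µM serotonin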
# Target sequence (P35363 whole entry, looked up): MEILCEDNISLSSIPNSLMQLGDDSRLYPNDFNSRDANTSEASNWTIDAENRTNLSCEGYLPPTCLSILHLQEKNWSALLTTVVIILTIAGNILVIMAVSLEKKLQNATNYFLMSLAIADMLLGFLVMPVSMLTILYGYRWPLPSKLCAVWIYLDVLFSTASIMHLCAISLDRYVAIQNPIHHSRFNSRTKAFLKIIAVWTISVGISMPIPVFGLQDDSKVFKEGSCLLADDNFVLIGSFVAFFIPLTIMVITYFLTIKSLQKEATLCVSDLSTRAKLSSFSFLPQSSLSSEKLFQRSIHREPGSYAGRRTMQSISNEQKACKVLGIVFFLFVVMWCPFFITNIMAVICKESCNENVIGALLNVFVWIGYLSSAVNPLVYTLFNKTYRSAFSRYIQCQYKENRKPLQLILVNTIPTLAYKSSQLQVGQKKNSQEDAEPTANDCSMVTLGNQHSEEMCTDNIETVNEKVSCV
# CXCR6 inh: inhibitors of human CXCR6 receptor. O00574. 360,000 tested, 0.36% active. CHO-K1 PathHunter CXCR6 beta-arrestin, luminescence. AID 602244. inhibition, % at 20 µM; in the data active = inhibition above about 34%, passing the limit was not always enough;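 note: antagonist mode with CXCL16 agonist at 10 nM final; 0% = 10 nM CXCL16 with DMSO and 100% = unstimulated wells without agonist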
# CCR6 antagonist: CCR6 (human) receptor antagonism. P51684. CHO-K1 CCR6 PathHunter beta-arrestin, luminescence, CCL20-stimulated. inhibition, % at 20 µM. 340,000 tested, 0.49% active. AID 493098;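 active = compounds whose inhibition of the agonist-driven luminescence signal at 20 µM reaches about 50%, limit read from the data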;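 note: cells stimulated with CCL20 at 14 nM final; plate controls were DMSO with CCL20 for no effect and DMSO without agonist for full effect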
# EBI2 antag: antagonists of human EBI2 receptor. EBI2 beta-arrestin recruitment, luminescence, 7a,25-OHC stimulated. P32249. inhibition, % at 5 µM. 360,000 tested, 0.81% active. AID 651636; in the data active = inhibition above about 38%;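 note: enzyme fragment complementation signal reports receptor beta-arrestin coupling in cells; 0% = agonist plus DMSO wells and 100% = wells without agonist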
# APJ antagonist: blocks the human apelin receptor APJ; 330,000 tested, 0.32% active; P35414; CHO-K1 APJ beta-arrestin complementation, luminescence; inhibition, % at 20 µM;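 active = inhibition above about 40% at 20 µM, limit read from the data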;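 note: cells challenged with 10 nM apelin-13 agonist together with compound; plate controls were apelin-13 plus DMSO wells for no effect and DMSO wells lacking apelin-13 for full effect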
# EBI2 antag conf: confirmation of human EBI2 receptor antagonists; shares compounds with EBI2 antag; EBI2 beta-arrestin luminescence, 7a,25-OHC antagonism; inhibition, % at 5 µM; 2,400 tested, 29% active; AID 651997;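 active = inhibition of at least 50%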
# EBI2 ag: counter-screen for EBI2 antagonists: EBI2 agonist activity; EBI2-expressing cells, agonist mode, luminescence, 60 min; 0% vehicle, 100% 7α,25-dihydroxycholesterol control; AID 652000; 2,400 tested, under 10 active; activation, % at 5 µM; shares compounds with EBI2 antag;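 active = activation of at least 50%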
# bGal counter: counter-screen for EBI2 antagonists: E. coli beta-galactosidase inhibition; shares compounds with EBI2 antag; purified beta-galactosidase, luminescent Galacton Star, 15 min; inhibition, % at 5 µM; 2,400 tested, 1% active; AID 652176;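 active = replicate-average signal at least 3 plate SD below neutral wells, shown as high inhibition, flagging enzyme-inhibiting false positives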;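 note: 0% = DMSO wells with enzyme and 100% = wells lacking enzyme; higher means stronger loss of beta-gal luminescence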
# An asterisk follows results filed as active; . = no result given. Compounds with a hit are over-represented: about 2.2% of the library has one in this group of screens.
SMILES,APJ agonist,HTR2A ag,CXCR6 inh,CCR6 antagonist,EBI2 antag,APJ antagonist,EBI2 antag conf,EBI2 ag,bGal counter
O=C1CC/C=C\C[C@@H](CC(=O)N(CCO)Cc2ccccc2)C(=O)NC[C@@H](c2ccccc2)O1,-1.2,5.2,4.8,8.1,-3.7,2.8,.,.,.
S=C(NCCCCN(Cc1ccc(Cl)cc1)c1ccc(Br)cn1)NCCCc1cnc[nH]1,.,-9.4,8.9,.,-5.6,.,.,.,.
S=c1[nH]nc(-c2cc(-c3ccccc3)n[nH]2)n1/N=C/C(Br)=C/c1ccccc1,-1.8,0.8,4.2,12.9,52.3*,2.6,48.1,0.4,8.0
NS(=O)(=O)c1ccc(N/N=C/c2cn(-c3ccccc3)nc2-c2cccs2)cc1,2.4,-4.6,-13.5,-1.2,41.4*,-21.8,29.7,0.7,5.7
CCN(C(=O)CN1C(=O)NC2(CCCC2)C1=O)c1nc2c(C)cccc2s1,.,-2.2,-10.4,.,-5.0,.,.,.,.
CCOc1ccc(NC(=S)N(CCOC)C(C)c2ccco2)cc1 (stereo not given),-2.5,4.9,9.3,9.8,54.8*,3.4,12.5,0.5,4.7
Cc1ccc(OCC(O)CN2CCN(CC(O)COc3ccc(C)cc3)CC2)cc1 (stereo not given),-3.2,-6.4,1.3,4.4,45.0*,12.1,21.2,0.0,4.2
CCOC(=O)C1CCN(C(=O)/C=C/c2ccccc2)CC1,-5.1,-4.2,7.2,21.5,64.6*,-3.0,51.2*,-1.6,-8.7
CC(C)NC(=S)N/N=C1\CCCCc2ccccc21,-3.1,-5.0,19.2,29.6,-9.6,8.2,.,.,.
CCCOC(=O)C1=C(C)NC2=C(C(=O)CCC2)C1c1cccs1 (stereo not given),-2.8,-1.7,2.0,2.2,1.5,-2.7,.,.,.
COc1ccc(OCC(=O)N2CCN(S(=O)(=O)c3ccc4c(c3)OCCO4)CC2)cc1,.,1.3,-4.8,.,82.0*,.,54.7*,-0.4,-13.4
COC(=O)c1cc2c(ccn2-c2ccc(F)cc2)n1Cc1ccc(OC)cc1,2.1,-3.1,7.8,25.8,44.3*,5.8,19.1,0.5,4.6
COc1cc(-c2nnc(-c3ccccc3)o2)cc(OC)c1OC,0.2,0.2,2.7,1.4,10.4,13.0,.,.,.
O=C(CSc1ccc(Cl)cc1)Nc1ccccc1N1CCN(C(=O)c2ccc(Cl)cc2)CC1,-0.3,3.6,8.9,11.2,42.6*,-0.8,13.8,0.4,5.1
COCCN(CCOC)Cc1cc(=O)oc2cc(C)ccc12,.,5.0,-4.7,.,-5.7,.,.,.,.
COc1ccc(-c2cnc(N)nc2-c2ccc(OC)cc2O)cc1,-0.3,-0.8,-5.7,2.5,81.2*,-9.4,44.3,0.0,-9.2
O=C(CN1C(=O)NC2(CCCC2)C1=O)OCc1ccccc1F,-3.1,0.0,4.9,-7.1,-11.5,8.9,.,.,.
COCCOC(=O)c1c(NC(=O)CN2CCc3ccccc32)sc(C(N)=O)c1C,-0.2,1.9,-7.9,5.4,70.1*,3.9,22.3,-0.6,-11.4
CN(C)c1ccc(/C=C/c2cccc[n+]2[O-])cc1,-2.7,-3.2,4.1,-1.2,8.9,9.0,.,.,.
O=[N+]([O-])c1ccc(-c2cnc(SCc3ccccc3Cl)[nH]2)cc1,-6.3,-12.7,-3.5,26.3,28.5,2.3,.,.,.
COc1ccc(OCC(=O)N2CCN(C(=O)c3cccc(F)c3)CC2)cc1,-5.5,3.0,-6.1,9.3,81.1*,-19.7,61.2*,-0.7,5.4
O=C(COc1cccnc1[N+](=O)[O-])Nc1ccccc1Sc1ccccc1,-1.6,1.0,4.9,5.0,47.6*,4.0,32.4,0.4,6.5
COc1ccc(OCC(=O)N2CCC3(CC2)CC(=O)c2ccccc2O3)cc1,-3.1,5.6,4.9,6.5,77.4*,-44.7,60.7*,1.5,6.3
COC(=O)N/N=C/c1cc(N=Nc2ccccc2)ccc1O,0.9,-10.7,28.7,39.2,-11.0,-16.6,.,.,.
Cc1cccc(C(=O)N2CCC(c3nc(-c4ccc(S(=O)(=O)N5CCOCC5)cc4)no3)CC2)c1,-3.5,2.1,0.5,10.9,78.6*,-8.3,53.7*,1.8,1.9
SMILES,APJ agonist,HTR2A ag,CXCR6 inh,CCR6 antagonist,EBI2 antag,APJ antagonist,EBI2 antag conf,EBI2 ag,bGal counter
N#CCCN(C(=S)NC(=O)c1cccs1)c1ccccc1F,-6.0,0.1,-13.8,1.2,-8.0,3.4,.,.,.
C[C@@]12C(=O)N(CC3CCCO3)CC(=O)N1[C@H]1c3cc(Cl)ccc3OC[C@@H]1[C@@H]2c1ccccc1 (stereo not given in full),-1.2,-2.3,-1.6,15.9,7.0,-4.9,.,.,.
CC(C)Cn1c(N2CCN(CC(=O)Nc3ccc(Cl)cc3)CC2)nc2ccccc21,-0.2,-8.9,6.5,18.6,74.3*,-8.1,39.9,1.5,4.4
C[C@H](NC(=O)c1ccc(C(C)(C)C)cc1)C(=O)N1CCN(C/C=C/c2ccccc2)CC1,-2.7,-11.7,7.8,21.3,72.1*,-6.7,53.8*,-0.3,-13.5
COc1ccccc1CCNC(C)CCc1ccc(O)cc1 (stereo not given),0.0,5.8,4.4,-2.3,-2.6,-20.6,.,.,.
Cc1cccc(C)c1N1CCN(C(=O)Nc2ccc3c(c2)OCCO3)CC1,0.6,-2.5,-4.5,8.2,63.9*,-5.2,54.4*,0.1,6.7
CC(=O)Nc1cccc(-c2ccnc3c2CC(C(=O)Nc2ccc(Cl)cc2)O3)c1 (stereo not given),.,0.9,0.0,.,-52.9,.,.,.,.
O=[N+]([O-])c1ccc(N2CCCCC2)cc1NCCOc1ccccc1,-1.8,3.0,8.6,19.9,44.5*,27.5,34.8,-1.2,-9.7
Cc1c(C(=O)N2CCC(N3CCSCC3)CC2)oc2c(F)cccc12,-3.6,-0.8,-6.9,5.9,46.5*,-10.0,12.1,-1.4,-11.7
Cc1ccc(OCC(=O)N2CCN(C(=O)c3ccncc3)CC2)cc1,-1.0,-3.2,-1.7,-6.5,43.9*,2.4,27.0,1.8,3.6
CCOC(=O)C[C@@H](C#N)NC(=O)[C@@H]1CCCN1C(=O)[C@@H](NC(=O)c1ccc(N)c(Cl)c1)C(C)(C)C,.,2.5,-2.6,.,-10.6,.,.,.,.
